Experimental data from ChEMBL document CHEMBL1127538, “Anti-HIV michellamines from Ancistrocladus korupensis” (J Med Chem, 1994).

Experiments:
Format in all cases: functional, cell-based
[1] = test system: CEM-SS; test: Anticytopathic activity was measured against HIV-2(CBL-20 strain) in CEM-SS human lymphoblastoid target cells
How it was run: (§1)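 Cell lines in RPMI 1640 without phenol red, with 5% fetal bovine serum, 2 mM L-glutamine and 50 µg/mL gentamicin, at 37 °C and 5% CO2. Seeded at 5 × 10^5 cells/well and infected with pretitered virus at MOI 0.01-0.05, chosen for complete cell killing by day 6. Half-log aqueous dilutions of acetate salts tested in triplicate. XTT formazan read after 6 days; EC50 is 50% inhibition of virus-induced killing.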

[2] = test system: CEM-SS; test: Anticytopathic activity was measured against HIV-1(RF strain) in CEM-SS human lymphoblastoid target cells; how it was run: as §1
[3] = test system: MT2; test: Cytotoxicity was measured against MT-2/HIV-2(NIH-DZ); conditions: Homo sapiens
How it was run: (§2)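 Cytotoxicity was measured in cells-plus-drug control wells run alongside the antiviral assay. Serial half-log dilutions of acetate salts were tested in triplicate. After 6 days at 37 °C, viability was read spectrophotometrically by XTT reduction to soluble formazan. IC50 is the concentration giving a 50% decrease in viable cell number.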

[4] = test system: PBL; test: Anti -HIV activity was measured against PBLs/HIV-1 (WEJO); conditions: Homo sapiens
How it was run: (§3)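 Lymphocytes and macrophages were isolated fresh from donor whole blood by Ficoll-Hypaque centrifugation. They were infected at an MOI giving maximal virus production by day 6 and treated with half-log dilutions of acetate salts in triplicate. After 6 days at 37 °C, RT activity or p24 core protein was quantified in cell-free supernatants. EC50 is 50% inhibition of virus production.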

[5] = test system: C8166; test: Cytotoxicity was measured against C8166/HIV-1(RF); conditions: Homo sapiens; how it was run: as §2
[6] = test system: MT2; test: Anti-HIV activity was measured against drug resistant HIV-1 G9106 in MT-2 cells; conditions: Homo sapiens
How it was run: (§4)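 MT-2 cells (RPMI 1640 without phenol red, 5% FBS, 2 mM L-glutamine, 50 µg/mL gentamicin; 37 °C, 5% CO2) seeded at 5 × 10^5 cells/well and infected at an MOI pretitered for complete cell killing by day 6 (MOI 0.01-0.05). Serial half-log aqueous dilutions of acetate salt added in triplicate. After 6 days at 37 °C, viability read by XTT formazan. EC50 = 50% inhibition of virus-induced killing.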

[7] = test system: C-344 cell line; test: Cytotoxicity was measured against C-344/HIV-1(RF); conditions: Homo sapiens; how it was run: as §2
[8] = test system: LDV-7 cell line; test: Cytotoxicity was measured against LDV-7/HIV-1(RF); conditions: Homo sapiens; how it was run: as §2
[9] = test system: CEM-SS; test: Anti-HIV activity was measured against HIV-2 ROD strain laboratory strains in CEM-SS cells; conditions: Homo sapiens; how it was run: as §1
[10] = test system: AA5; test: Anti -HIV activity was measured against AA5/HIV-1(IIIB); conditions: Homo sapiens; how it was run: as §1
[11] = test system: CEM-SS; test: Anti-HIV activity was measured against HIV-1,RF laboratory strains in CEM-SS cells; conditions: Homo sapiens; how it was run: as §1
[12] = test system: CEM-SS; test: Anti -HIV activity was measured against CEM-SS/HIV-1 (NIH-DZ); conditions: Homo sapiens; how it was run: as §1
[13] = test system: MT2; test: Anti -HIV activity was measured against MT-2/HIV-1(RF); conditions: Homo sapiens; how it was run: as §4
[14] = test system: CEM-SS; test: Anti-HIV activity was measured against HIV-1 Promonocytropic SKI clinical isolates in CEM-SS cells; conditions: Homo sapiens; how it was run: as §1
[15] = test system: PMC; test: Cytotoxicity was measured against PMCs/HIV-1(Ba-L); conditions: Homo sapiens
[16] = test system: PBL; test: Cytotoxicity was measured against PBLs/HIV-1 (WEJO); conditions: Homo sapiens
[17] = test system: CEM-SS; test: Cytotoxicity was measured against CEM-SS/HIV-1 (RF); conditions: Homo sapiens; how it was run: as §2
[18] = test system: CEM-SS; test: Anti-HIV activity was measured against HIV-1 Lymphotropic 205 clinical isolates in CEM-SS cells; conditions: Homo sapiens; how it was run: as §1
[19] = test system: CCRF-CEM; test: Anti -HIV activity was measured against 174*CEM/HIV-1(IIIB); conditions: Homo sapiens; how it was run: as §1
[20] = test system: CEM-SS; test: Anti-HIV activity was measured against HIV-2 MS laboratory strains in CEM-SS cells; conditions: Homo sapiens; how it was run: as §1
[21] = test system: CEM-SS; test: Cytotoxicity was measured against CEM-SS/HIV-1 (NIH-DZ); conditions: Homo sapiens; how it was run: as §2
[22] = test system: CEM-SS; test: Anti-HIV activity was measured against HIV-1,IIIB laboratory strains in CEM-SS cells; conditions: Homo sapiens; how it was run: as §1
[23] = test system: MT2; test: Cytotoxicity was measured against MT-2/HIV-1(RF).; conditions: Homo sapiens; how it was run: as §2
[24] = test system: CEM-SS; test: Anti-HIV activity was measured against HIV-1,LAV laboratory strains in CEM-SS cells; conditions: Homo sapiens; how it was run: as §1
[25] = test system: CEM-SS; test: Anti-HIV activity was measured against HIV-1 Promonocytropic 214 clinical isolates in CEM-SS cells; conditions: Homo sapiens; how it was run: as §1
[26] = test system: CEM-SS; test: Anti-HIV activity was measured against HIV-1 Lymphotropic MCK clinical isolates in CEM-SS cells; conditions: Homo sapiens; how it was run: as §1
[27] = test system: CEM-SS; test: Anti-HIV activity was measured against HIV-1 Lymphotropic G clinical isolates in CEM-SS cells; conditions: Homo sapiens; how it was run: as §1
[28] = test system: CEM-SS; test: Anti-HIV activity was measured against HIV-1 Promonocytropic TPI clinical isolates in CEM-SS cells; conditions: Homo sapiens; how it was run: as §1
[29] = test system: CEM-SS; test: Anti-HIV activity was measured against HIV-2 CBL-20 laboratory strains in CEM-SS cells; conditions: Homo sapiens; how it was run: as §1
[30] = test system: CEM-SS; test: Anti-HIV activity was measured against HIV-2 NIH-DZ strain laboratory strains in CEM-SS cells; conditions: Homo sapiens; how it was run: as §1
[31] = test system: AA5; test: Cytotoxicity was measured against AA5/HIV-1(IIIB); conditions: Homo sapiens; how it was run: as §2
[32] = test system: CEM-SS; test: Anti-HIV activity was measured against HIV-1 Promonocytropic MN clinical isolates in CEM-SS cells; conditions: Homo sapiens; how it was run: as §1
[33] = test system: LDV-7 cell line; test: Anti -HIV activity was measured against LDV-7/HIV-1(RF); conditions: Homo sapiens; how it was run: as §1
[34] = test system: CEM-SS; test: Anti -HIV activity was measured against CEM-SS/HIV-1 (RF); conditions: Homo sapiens; how it was run: as §1
[35] = test system: MT2; test: Anti -HIV activity was measured against MT-2/HIV-2(NIH-DZ); conditions: Homo sapiens; how it was run: as §4
[36] = test system: C-344 cell line; test: Anti -HIV activity was measured against C-344/HIV-1(RF); conditions: Homo sapiens; how it was run: as §1
[37] = test system: PMC; test: Anti -HIV activity was measured against PMCs/HIV-1(Ba-L); conditions: Homo sapiens; how it was run: as §3
[38] = test system: MT2; test: Anti-HIV activity was measured against drug resistant HIV-1 A17 in MT-2 cells; conditions: Homo sapiens; how it was run: as §4
[39] = test system: C8166; test: Anti -HIV activity was measured against C8166/HIV-1(RF); conditions: Homo sapiens; how it was run: as §1
[40] = test system: CEM-SS; test: Anti-HIV activity was measured against HIV-1 Lymphotropic PM16 clinical isolates in CEM-SS cells; conditions: Homo sapiens; how it was run: as §1
[41] = test system: CCRF-CEM; test: Cytotoxicity was measured against 174*CEM/HIV-1(IIIB); conditions: Homo sapiens; how it was run: as §2

SMILES: COc1cc(C)cc2c(-c3c(O)cc(O)c4c3C[C@@H](C)N[C@@H]4C)cc(-c3cc(-c4c(O)cc(O)c5c4C[C@@H](C)N[C@@H]5C)c4cc(C)cc(OC)c4c3O)c(O)c12 (stereo in doubt; form 1) [MICHELLAMINE A]
- EC50 [1]: 10 µM
- EC50 ([2]; Homo sapiens, CEM-SS): 10 µM

SMILES: COc1cc(C)cc2c(-c3c(O)cc(O)c4c3C[C@@H](C)N[C@@H]4C)cc(-c3cc(-c4c(O)cc(O)c5c4C[C@@H](C)N[C@@H]5C)c4cc(C)cc(OC)c4c3O)c(O)c12 (stereo in doubt; form 2) [MICHELLAMINE A]
- EC50 ([2]; cem-ss): 13 µM

SMILES: COc1cc(C)cc2c(-c3c(O)cc(O)c4c3C[C@@H](C)N[C@@H]4C)cc(-c3cc(-c4c(O)cc(O)c5c4C[C@@H](C)N[C@@H]5C)c4cc(C)cc(OC)c4c3O)c(O)c12 (stereo in doubt; form 3) [MICHELLAMINE A]
- EC50 [1]: 2 µM
- IC50 [3]: 100 µM
- EC50 [4]: 5 µM
- IC50 [5]: > 240 µM
- EC50 [6]: 5 µM
- IC50 [7]: 160 µM
- IC50 [8]: 100 µM
- EC50 [9]: 18 µM
- EC50 [10]: 33 µM
- EC50 [11]: 12 µM
- EC50 [12]: 1 µM
- EC50 [13]: 40 µM
- EC50 [14]: 12 µM
- IC50 [15]: > 240 µM
- IC50 [16]: > 240 µM
- IC50 [17]: 120 µM
- EC50 [18]: 11 µM
- EC50 [19]: 23 µM
- EC50 [20]: 7 µM
- IC50 [21]: 42 µM
- EC50 [22]: 1 µM
- IC50 [23]: 200 µM
- EC50 [24]: 4 µM
- EC50 [25]: 10 µM
- EC50 [26]: 3 µM
- EC50 [27]: 3 µM
- EC50 [28]: 6 µM
- EC50 [29]: 2 µM
- EC50 [30]: 5 µM
- IC50 [31]: > 125 µM
- EC50 [32]: 13 µM
- EC50 [33]: 13 µM
- EC50 [34]: 13 µM
- EC50 [35]: 6 µM
- EC50 [36]: 39 µM
- EC50 [37]: 10 µM
- EC50 [38]: 9 µM
- EC50 [39]: 88 µM
- EC50 [40]: 12 µM
- IC50 [41]: > 125 µM
